Measured values taken from ChEMBL document CHEMBL3745621, “Synthesis and evaluation of gallocyanine dyes as potential agents for the treatment of Alzheimer's disease and related neurodegenerative tauopathies” (Eur J Med Chem, 2016).
pIC50: −log10 of the molar value. The source made the active and inactive calls. No cut-off for these calls is given here.

Assays:
[1] = Cytotoxicity against mouse primary cortical neurons assessed as viable cells at 10 uM after 24 hrs by MTT assay; format: cell-based, Cerebral cortex neuron; conditions: for viability at 24 h, 10 µM: primary cortical neurons, read-out: Activity
Outline: (§1)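 Primary mouse cortical neurons seeded at 25,000 or 15,000 cells/well and grown 6 days at 37 °C, 5% CO2. Test compound was then added in fresh medium (final DMSO 0.1%) for 24 h at 37 °C. MTT (2.5 mg/ml in PBS) was added for 4 h. Formazan was extracted with isopropanol/HCl and absorbance read at 545 nm. Read-out is % viable cells.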

[2] = Cytotoxicity against mouse primary cortical neurons assessed viable cells at 100 uM after 24 hrs by MTT assay; format: cell-based, Cerebral cortex neuron; conditions: for viability at 24 h, 100 µM: primary cortical neurons, read-out: Activity; outline: as §1
[3] = biological target: Dickkopf-related protein 1/Low-density lipoprotein receptor-related protein 6 (Homo sapiens) (UniProt O94907+O75581); test: Inhibition of DKK1/LRP6 (unknown origin) expressed in HEK293 cells assessed as inhibition of DKK1/LRP6 interaction at 100 uM after 2 hrs by immunofluorescence method; format: cell-based
Outline: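 HEK-293 cells stably overexpressing LRP6, sub-confluent, incubated 2 h at 4 °C with DKK1 conditioned medium plus compound or DMSO. Fixed in 3% paraformaldehyde, blocked in PBS/0.1% BSA, stained with rabbit anti-DKK1 and Alexa488 secondary; DAPI nuclei. Surface DKK1 fluorescence quantified over 750 cells as % DKK1 binding; three independent experiments in duplicate.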

[4] = biological target: Dickkopf-related protein 1/Lrp6 (Mus musculus) (UniProt O54908+O88572); test: Inhibition of DKK1-LRP6 interactions in mouse cortical neurons assessed as inhibition of prostaglandinJ2-induced tau phosphorylation at Ser396 residue at 10 uM for 1 hr by western bloting
Outline: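 Primary mouse cortical neurons treated 1 h at 37 °C with 20 µM PGJ2 plus compound or DMSO. Lysed at 4 °C in Tris/NaCl/EDTA/Triton buffer, pH 7.6, with protease and phosphatase inhibitors; protein measured by Bradford. SDS-PAGE western blot probed with anti-pSer396 tau (1:1000, overnight, 4 °C) and anti-actin; ECL detection. Densitometry normalized to actin; three independent experiments, mean SD.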

[5] = biological target: T1, Dickkopf-related protein 1 (Mus musculus, UniProt O54908); test: Inhibition of mouse DKK1 assessed as inhibition of DKK1-alkaline phophatase binding to LRP5 transfected in HEK293 cells; format: cell-based
T1 sequence (O54908 whole entry): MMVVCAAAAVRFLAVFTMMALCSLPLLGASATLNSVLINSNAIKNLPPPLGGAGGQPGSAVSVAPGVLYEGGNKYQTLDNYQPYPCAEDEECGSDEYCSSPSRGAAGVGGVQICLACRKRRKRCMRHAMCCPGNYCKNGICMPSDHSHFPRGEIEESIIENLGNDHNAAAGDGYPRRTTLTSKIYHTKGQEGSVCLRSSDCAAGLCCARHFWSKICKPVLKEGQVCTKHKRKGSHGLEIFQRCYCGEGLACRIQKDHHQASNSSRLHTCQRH

Dickkopf-related protein 1/Lrp6 (Mus musculus), sequence (O88572 whole entry, looked up, one chain of several): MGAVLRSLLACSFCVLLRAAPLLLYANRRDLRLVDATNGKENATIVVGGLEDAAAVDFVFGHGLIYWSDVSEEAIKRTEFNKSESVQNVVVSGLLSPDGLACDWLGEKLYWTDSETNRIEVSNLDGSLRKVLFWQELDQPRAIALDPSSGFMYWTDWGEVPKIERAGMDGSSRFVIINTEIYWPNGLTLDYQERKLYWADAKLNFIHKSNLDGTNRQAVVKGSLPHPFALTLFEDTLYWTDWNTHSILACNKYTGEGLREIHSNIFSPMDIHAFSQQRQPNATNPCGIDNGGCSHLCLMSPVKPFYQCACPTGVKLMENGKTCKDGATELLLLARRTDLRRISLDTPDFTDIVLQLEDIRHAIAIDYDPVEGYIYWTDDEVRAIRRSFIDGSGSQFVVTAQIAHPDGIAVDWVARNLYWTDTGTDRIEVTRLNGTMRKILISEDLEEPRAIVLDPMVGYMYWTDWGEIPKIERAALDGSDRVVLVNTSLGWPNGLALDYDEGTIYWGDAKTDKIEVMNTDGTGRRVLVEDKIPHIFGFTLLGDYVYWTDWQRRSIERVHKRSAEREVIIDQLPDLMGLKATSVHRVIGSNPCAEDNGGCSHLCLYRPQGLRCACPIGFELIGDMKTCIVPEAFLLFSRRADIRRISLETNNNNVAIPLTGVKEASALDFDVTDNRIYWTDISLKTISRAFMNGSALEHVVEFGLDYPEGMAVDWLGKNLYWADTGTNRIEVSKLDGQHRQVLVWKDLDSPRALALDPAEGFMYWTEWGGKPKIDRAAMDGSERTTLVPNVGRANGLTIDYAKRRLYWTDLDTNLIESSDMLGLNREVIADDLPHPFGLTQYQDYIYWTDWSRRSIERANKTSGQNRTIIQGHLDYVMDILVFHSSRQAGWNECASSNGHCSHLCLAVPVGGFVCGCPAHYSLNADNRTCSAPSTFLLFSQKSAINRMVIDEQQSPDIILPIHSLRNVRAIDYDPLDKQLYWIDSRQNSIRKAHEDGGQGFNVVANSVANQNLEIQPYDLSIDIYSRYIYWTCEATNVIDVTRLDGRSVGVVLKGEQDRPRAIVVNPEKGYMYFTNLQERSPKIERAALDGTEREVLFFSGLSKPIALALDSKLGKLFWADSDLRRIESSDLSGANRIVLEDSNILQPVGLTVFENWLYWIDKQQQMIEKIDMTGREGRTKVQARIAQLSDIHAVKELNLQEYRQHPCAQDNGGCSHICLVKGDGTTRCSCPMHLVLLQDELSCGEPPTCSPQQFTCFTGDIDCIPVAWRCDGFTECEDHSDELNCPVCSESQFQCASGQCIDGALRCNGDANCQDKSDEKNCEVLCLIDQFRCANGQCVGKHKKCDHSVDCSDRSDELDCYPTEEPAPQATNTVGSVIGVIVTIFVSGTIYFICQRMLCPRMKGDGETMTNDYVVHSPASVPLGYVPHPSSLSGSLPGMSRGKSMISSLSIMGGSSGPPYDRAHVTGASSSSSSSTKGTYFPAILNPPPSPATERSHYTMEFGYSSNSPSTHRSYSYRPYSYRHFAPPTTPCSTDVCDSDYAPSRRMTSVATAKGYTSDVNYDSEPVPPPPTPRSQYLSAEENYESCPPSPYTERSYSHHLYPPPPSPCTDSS
Dickkopf-related protein 1/Low-density lipoprotein receptor-related protein 6 (Homo sapiens), sequence (O75581 20-1613 partner limits assumed): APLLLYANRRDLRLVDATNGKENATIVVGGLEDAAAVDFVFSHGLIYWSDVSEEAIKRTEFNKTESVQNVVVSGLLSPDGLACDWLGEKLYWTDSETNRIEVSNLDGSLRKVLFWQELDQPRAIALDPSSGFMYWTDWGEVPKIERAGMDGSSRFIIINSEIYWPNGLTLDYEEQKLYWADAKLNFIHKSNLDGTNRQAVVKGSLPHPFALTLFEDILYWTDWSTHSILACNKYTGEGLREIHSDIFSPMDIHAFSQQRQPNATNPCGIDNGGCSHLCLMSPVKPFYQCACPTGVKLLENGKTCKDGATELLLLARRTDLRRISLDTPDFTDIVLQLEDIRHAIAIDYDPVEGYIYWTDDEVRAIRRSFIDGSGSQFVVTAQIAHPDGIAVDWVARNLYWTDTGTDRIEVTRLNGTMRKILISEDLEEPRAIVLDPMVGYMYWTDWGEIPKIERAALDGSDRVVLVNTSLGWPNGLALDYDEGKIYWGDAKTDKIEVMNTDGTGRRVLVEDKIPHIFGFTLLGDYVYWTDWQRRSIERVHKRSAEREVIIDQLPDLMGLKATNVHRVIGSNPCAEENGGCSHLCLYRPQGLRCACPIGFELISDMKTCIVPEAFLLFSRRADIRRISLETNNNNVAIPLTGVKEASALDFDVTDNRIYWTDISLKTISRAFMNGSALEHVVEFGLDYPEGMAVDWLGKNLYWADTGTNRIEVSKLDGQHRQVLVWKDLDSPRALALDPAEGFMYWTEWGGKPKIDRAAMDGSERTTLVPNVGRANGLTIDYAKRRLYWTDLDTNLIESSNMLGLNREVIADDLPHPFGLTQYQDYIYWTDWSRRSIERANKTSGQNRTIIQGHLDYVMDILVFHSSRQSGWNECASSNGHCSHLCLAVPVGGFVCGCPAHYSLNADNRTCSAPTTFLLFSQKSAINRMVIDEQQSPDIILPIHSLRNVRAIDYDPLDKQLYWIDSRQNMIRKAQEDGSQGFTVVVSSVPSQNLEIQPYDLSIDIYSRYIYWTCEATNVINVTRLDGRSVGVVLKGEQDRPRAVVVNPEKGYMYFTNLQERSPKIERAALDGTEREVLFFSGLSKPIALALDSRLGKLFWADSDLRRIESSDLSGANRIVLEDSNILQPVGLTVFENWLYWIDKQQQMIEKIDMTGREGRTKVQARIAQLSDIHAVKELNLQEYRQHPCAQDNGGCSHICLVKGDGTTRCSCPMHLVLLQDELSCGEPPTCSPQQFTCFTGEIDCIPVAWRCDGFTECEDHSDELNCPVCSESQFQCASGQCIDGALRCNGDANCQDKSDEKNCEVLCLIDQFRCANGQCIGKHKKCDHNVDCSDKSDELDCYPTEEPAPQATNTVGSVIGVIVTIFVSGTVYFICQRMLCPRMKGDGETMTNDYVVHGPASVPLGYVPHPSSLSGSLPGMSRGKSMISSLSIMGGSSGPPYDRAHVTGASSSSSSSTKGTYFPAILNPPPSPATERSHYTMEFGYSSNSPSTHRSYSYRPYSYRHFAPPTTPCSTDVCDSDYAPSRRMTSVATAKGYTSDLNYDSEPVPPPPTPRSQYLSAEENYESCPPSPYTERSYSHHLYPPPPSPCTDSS
Dickkopf-related protein 1/Low-density lipoprotein receptor-related protein 6 (Homo sapiens), sequence (O94907 32-266 limits assumed): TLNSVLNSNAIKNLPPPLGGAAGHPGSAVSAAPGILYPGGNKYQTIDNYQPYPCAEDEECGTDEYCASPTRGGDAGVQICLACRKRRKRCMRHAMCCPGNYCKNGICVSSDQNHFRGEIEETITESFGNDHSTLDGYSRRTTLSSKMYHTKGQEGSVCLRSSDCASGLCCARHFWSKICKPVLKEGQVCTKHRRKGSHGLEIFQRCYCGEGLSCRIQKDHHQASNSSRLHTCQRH

inhibition [3]	inhibition [4]	pIC50 [5]	Structure (SMILES)	viability at 24 h, 10 µM [1] [%]	viability at 24 h, 100 µM [2] [%]	Activity ([1]; cerebral cortex neuron, 24 h, 10 µM) [%]	Activity ([2]; cerebral cortex neuron, 24 h, 100 µM) [%]
Active	–	–	CN(C)c1ccc2nc3c(O)cc(=O)cc-3oc2c1	100	100	–	–
Active	Active	–	CC(C)OC(=O)c1cc(=O)c(O)c2oc3cc(N(C)C)ccc3nc1-2	100	100	–	–
Active	–	–	Cc1cc(=O)cc2oc3cc(N(C)C)ccc3nc1-2	100	100	–	–
Active	Active	–	CCCCOC(=O)c1cc(=O)c(O)c2oc3cc(N(C)C)ccc3nc1-2	100	100	–	–
Active	Active	–	COC(=O)c1cc(=O)c(O)c2oc3cc(N(C)C)ccc3nc1-2	100	100	–	–
Active	Active	–	CN(C)c1ccc2nc3ccc(=O)c(O)c-3oc2c1	100	100	–	–
Active	–	–	COCCOC(=O)c1cc(O)c(O)c2oc3cc(=[N+](C)C)ccc-3nc12	100	100	–	–
Active	–	–	CCCCOC(=O)c1cc(O)c(O)c2oc3cc(=[N+](C)C)ccc-3nc12	100	100	–	–
–	–	–	CN(C)c1ccc2nc3c(C(=O)O)cc(=O)c(O)c-3oc2c1 [listing 1 of 3 here]	–	–	100	100
Active	Active	–	CN(C)c1ccc2nc3c(C(=O)O)cc(=O)c(O)c-3oc2c1 [listing 2 of 3 here]	–	–	–	–
Active	–	–	CCCN(CCC)c1ccc2nc3c(C(=O)OC)cc(=O)c(O)c-3oc2c1	100	100	–	–
Active	Active	–	CN(C)c1ccc2nc3c(C(=O)OCc4ccccc4)cc(=O)c(O)c-3oc2c1	100	100	–	–
Active	Active	–	COCCOC(=O)c1cc(=O)c(O)c2oc3cc(N(C)C)ccc3nc1-2	100	100	–	–
Active	Active	–	CCOC(=O)c1cc(=O)c(O)c2oc3cc(N(C)C)ccc3nc1-2	100	100	–	–
Active	–	–	CCOC(=O)c1cc(O)c(O)c(O)c1 [ETHYLGALLATE]	100	100	–	–
Active	Active	–	CCCCCCOC(=O)c1cc(=O)c(O)c2oc3cc(N(C)C)ccc3nc1-2	100	100	–	–
Active	–	–	CCCCCCOC(=O)c1cc(O)c(O)c2oc3cc(=[N+](C)C)ccc-3nc12	100	100	–	–
Active	–	–	CCOC(=O)c1cc(O)c(O)c2oc3cc(=[N+](C)C)ccc-3nc12	100	100	–	–
Active	–	–	CCCCOC(=O)c1cc(=O)c(O)c2oc3cc(N(CCC)CCC)ccc3nc1-2	100	100	–	–
–	–	5.52	CN(C)c1ccc2nc3c(C(=O)O)cc(=O)c(O)c-3oc2c1 [listing 3 of 3 here]	100	100	–	–
